A selection: hits, their analogues and other compounds. The true share with any hit is near 3.5%.
MrgX1 PAM: human MrgX1 positive allosteric modulation, primary screen. MrgX1-HEK293, Fluo-4 calcium flux, FDSS; hits give high values. B-score at 10 µM. actives 0.63% (n = 310,000). AID 588675;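 active = plate-corrected calcium response at least 3 library SD above typical, normal starting fluorescence, not activating the receptor alone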;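 also: compound read alongside a low EC10 to EC30 dose of BAM8-22 agonist; peak minus trough fluorescence over baseline measured at the second addition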
Target sequence (Q96LB2 whole entry, looked up): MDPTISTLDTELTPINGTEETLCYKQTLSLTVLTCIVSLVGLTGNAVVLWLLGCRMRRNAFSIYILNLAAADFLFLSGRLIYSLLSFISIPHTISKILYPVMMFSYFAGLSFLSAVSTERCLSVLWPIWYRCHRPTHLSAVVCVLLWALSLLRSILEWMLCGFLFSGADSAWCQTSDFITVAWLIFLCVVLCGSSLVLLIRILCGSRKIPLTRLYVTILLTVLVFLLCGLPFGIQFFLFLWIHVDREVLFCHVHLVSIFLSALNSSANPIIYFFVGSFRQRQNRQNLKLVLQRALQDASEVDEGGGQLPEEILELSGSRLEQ
RGS4 pot: RGS4 potentiation or activation. HEK293 M3R/inducible RGS4, carbachol calcium flux Fluo4; hits give low values. B-score at 10 µM. actives 0.92% (n = 310,000);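 active = B-score of the integrated calcium signal more than 4 SD below the library mean, with starting fluorescence not abnormally high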;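 also: negative B-score means reduced calcium response which marks RGS4 activation or potentiation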
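Material: M3R-expressing HEK293 line, RGS4 induced by doxycycline | Schedule: Overnight RGS4 induction, 30 min dye load 37 °C, 20 min compound RT | Measured by: Fluo4 fluorescence kinetic imaging of calcium | Read-out: Integrated calcium ratio converted to B score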
MrgX1 antagonist: blocks BAM8-22 activation of human MrgX1 receptor; B-score at 10 µM; Q96LB2; actives 1.3% (n = 310,000); MRGX1-HEK293 calcium flux, Fluo-4, BAM8-22 antagonism; hits give low values;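 active = calcium-response B-score plate-corrected more than 3 library SD below zero, starting fluorescence within 5 deviations, no agonist response on first addition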;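 also: peak minus trough fluorescence over baseline after final BAM8-22 challenge near maximal dose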
MrgX1 agonist: human MrgX1 receptor agonism, primary screen; actives 0.44% (n = 310,000); B-score at 10 µM; MrgX1-HEK293 cells, Fluo-4 calcium fluorescence, agonist mode; hits give high values;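 active = calcium response B-score plate-corrected fluorescence ratio at least 3 library SD, with starting fluorescence B-score inside 5 SD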
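Assay system: stable human MrgX1 HEK293 cell line. Quantity: 15,000 cells per well. Schedule: cells plated overnight, dye loaded 0.5 h 37 °C, 0.5 h room temperature. Detection: Fluo-4 NW calcium-flux fluorescence, kinetic read. Read-out basis: peak-minus-minimum fluorescence over baseline, converted to B scores. Control set: positive and negative control wells on each plate.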
RGS4 block: inhibitors of human RGS4 | actives 0.45% (n = 310,000) | HEK293 M3R/RGS4 inducible, Fluo-4 calcium flux; hits give high values; triggered by carbachol at its EC20 | B-score at 10 µM | P49798;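 active = B-score, a plate-corrected calcium signal, over three deviations above library mean, with baseline fluorescence within five deviations of library mean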;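 also: RGS4 expression induced by doxycycline in cells with stable M3 receptor; B-score is computed from the integrated fluorescence ratio over baseline after carbachol; higher B-score means a larger calcium signal and so more RGS4 inhibition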
Target sequence (P49798 whole entry, looked up): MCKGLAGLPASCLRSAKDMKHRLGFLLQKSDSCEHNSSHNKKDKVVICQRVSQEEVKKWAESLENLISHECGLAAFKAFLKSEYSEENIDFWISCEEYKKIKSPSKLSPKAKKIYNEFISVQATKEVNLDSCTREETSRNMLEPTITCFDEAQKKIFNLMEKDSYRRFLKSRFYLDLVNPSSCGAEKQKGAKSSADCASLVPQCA
RGS4 activ val: confirmation of RGS4 activators; shares compounds with RGS4 pot; HEK293 M3R/RGS4 inducible, carbachol calcium flux Fluo4; inhibition, % at 10 µM; actives 89% (n = 1,100);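 active = inhibition above 3 SD of the buffer control wells, cut at about 41% in these data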;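 also: signal is the integrated peak-minus-minimum Fluo4 fluorescence over baseline ratio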
RGS4 act ctr: counter-screen for RGS4 activators: effect in non-induced cells; HEK293 M3R non-induced RGS4, Fluo4 calcium flux; after carbachol challenge at its EC90; shares compounds with RGS4 pot; inhibition, % at 10 µM; actives 82% (n = 1,100);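 active = inhibition exceeding 3 SD of buffer-only control wells, cut at about 26% in these data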;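 also: percent drop in integrated peak-minus-baseline over baseline Fluo4 ratio after carbachol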
* marks the source's active call; other numbers are inactive results; i = inactive; nt = no result given.

SMILES	MrgX1 PAM	RGS4 pot	MrgX1 antagonist	MrgX1 agonist	RGS4 block	RGS4 activ val	RGS4 act ctr
COc1cc(NC(=O)c2cc3ccccc3cc2OC)ccc1NC(=O)c1cccs1	i	-9.1*	i	i	i	76*	0
CCOC(=O)CSc1nc(N)c(C#N)c(-c2ccc(OC)cc2)c1C#N	i	i	-5.8*	i	i	nt	nt
CC1=CC(=Nc2c(C)n(C)n(-c3ccccc3)c2=O)C=C(C)C1=O	i	i	i	i	i	nt	nt
COc1cc(/C=C2/C(=O)NN(c3ccc(C)c(Cl)c3)C2=O)cc([N+](=O)[O-])c1O	i	i	i	i	i	nt	nt
O=C(COc1ccc(F)cc1Cl)N(Cc1nnc(-c2ccccc2Cl)o1)C1CC1	i	i	i	i	i	nt	nt
CC(CN1CCOCC1)OC(=O)c1ccc2c(c1)OCCO2 (stereo not drawn)	i	i	i	i	i	nt	nt
CS(=O)(=O)N1CCC(C(=O)Nc2ccc(F)c(Cl)c2)CC1	i	-8.4*	i	i	i	0	0
CC1(C)CC(=O)C(C2C3=C(CC(C)(C)CC3=O)Oc3ccccc32)C(=O)C1 (stereo not drawn)	i	i	i	i	i	nt	nt
CCOC(=O)C1=C(C)OC(N)=C(C#N)C1c1cc2c(cc1Br)OCO2 (stereo not drawn)	i	-8.7*	i	i	i	90*	65*
Cc1ccccc1-c1n[nH]c(=S)n1/N=C/C=C/c1ccco1	i	-8*	i	i	i	89*	44*
CN(C)c1nnnn1-c1ccc(Oc2ncc(C(F)(F)F)cc2Cl)cc1	i	i	i	i	i	nt	nt
NCCCC(=O)N1c2ccccc2Sc2ccc(Cl)cc21	i	-7.9*	i	i	i	91*	85*
O=C(c1ccc2nc(-c3ccco3)c(-c3ccco3)nc2c1)N1CCN(c2ccccc2)CC1	i	-13*	i	i	i	92*	46*
Cc1ccc(NC(=S)NC2CCSc3ccccc32)cc1C (stereo not drawn)	i	-8.8*	i	i	i	92*	93*
Cc1ccc(NC(=O)C(=O)Nc2ccc(C)cn2)nc1	i	i	i	i	i	nt	nt
CC1(C)CCC[C@]2(C)C(CS(=O)c3ccccc3)=C(C=O)CC[C@@H]12 (stereo partly drawn)	i	i	i	i	i	nt	nt
Cc1cccc2cc3c(N)c(C(=O)Nc4ccc(N5CCOCC5)cc4)sc3nc12	i	-11*	-5.4*	i	i	92*	74*
Cc1nc(=O)c(-c2ccccc2)c(C)n1-c1cccc(/C=C/C(=O)O)c1	i	i	i	i	i	nt	nt
CCOC(=O)C1CCN(Cc2cn(C)nc2-c2ccc(Oc3ccccc3)cc2)CC1	i	i	i	i	i	nt	nt
Cc1ccc(C)c(CN2CCC(CNC(=O)Nc3ccc(Cl)cc3)CC2)c1	i	i	i	i	i	nt	nt
COc1cccc(C(C(=O)NC(C)(C)C)N(C(=O)CCC(=O)Nc2cc(C)on2)c2ccc3c(c2)OCCO3)c1OC (stereo not drawn)	i	i	i	i	i	nt	nt
CC1=NNC(=O)/C1=C\c1cn(-c2ccccc2)nc1-c1ccc(Cl)cc1	i	i	i	i	i	nt	nt
CN(CC(=O)Nc1cccc(F)c1)C(=O)c1cc(-c2cccs2)nn1-c1ccccc1	i	-9.6*	i	i	i	76*	43*
CCN(CC(=O)Nc1ccccc1OC)C(=O)c1cc(S(=O)(=O)N2CCCCCC2)ccc1OC	i	i	i	i	i	nt	nt
COc1ccc(CC(=O)Nc2cccc(-c3nnc(-c4ccccc4)o3)c2)cc1OC	nt	-9*	nt	nt	i	93*	81*
SMILES	MrgX1 PAM	RGS4 pot	MrgX1 antagonist	MrgX1 agonist	RGS4 block	RGS4 activ val	RGS4 act ctr
CCOC(=O)c1sc2nc(C)nc(NCc3ccc(Cl)cc3)c2c1C	i	-7.8*	i	i	i	90*	42*
COc1ccc(/C=N/Nc2nc(C)cc(-c3ccccc3)n2)cc1OC	i	-7.3*	i	i	i	nt	nt
CCN(CC)CCCCN1c2ccccc2Sc2ccccc21	i	-7.2*	i	i	i	nt	nt
CCc1ccc(CN(C)Cc2nc(-c3cccc(Cl)c3)no2)nc1	i	i	i	i	i	nt	nt
Cn1c(=O)[nH]c2nnc(-c3ccc(Cl)c(Cl)c3)nc2c1=O	i	-8.9*	i	i	i	0	0
CC(=O)c1ccc(N2CCN(CC(O)COC(c3ccccc3)c3ccccc3C)CC2)cc1 (stereo not drawn)	i	-11*	i	i	i	94*	83*
CCN(CC(=O)Nc1c(F)cccc1F)C(=O)/C=C/c1ccc2c(c1)OCO2	i	i	i	i	i	nt	nt
Cc1nnc2n(c1=O)C(CS(=O)(=O)c1ccc3ccccc3c1)CS2 (stereo not drawn)	i	i	i	i	i	nt	nt
CC(C)CC1CCCCC1OC(=O)C[N+]1(C)CCCCC1 (stereo not drawn)	i	-11*	i	i	i	92*	87*
Cc1cccc[n+]1CC(=O)N1c2ccccc2Sc2ccccc21	i	-14*	i	i	i	92*	87*
CN1CCN(CCNC(=O)c2ccc3nc(-c4ccc(F)cc4)c(-c4ccc(F)cc4)nc3c2)CC1	i	-9.7*	i	i	i	90*	84*
O=C(OC1CCCCC1=O)c1cccc(S(=O)(=O)N2CCCCC2)c1 (stereo not drawn)	i	i	i	i	i	nt	nt
Clc1ccc(-c2nnsc2SCc2ccccc2)cc1	i	i	i	i	i	nt	nt
CC1CCCN1CC#CC(O)(c1ccccc1)c1ccccc1 (stereo not drawn)	i	-7.9*	i	i	i	90*	92*
CCOC(=O)c1ccc(NC(=S)N(CCCN2CCCC(C)C2)Cc2ccco2)cc1 (stereo not drawn)	i	i	i	i	i	nt	nt
COc1ccc(/C=N/NC(=O)CNC(=O)c2ccncc2)cc1	i	i	i	i	i	nt	nt
Cc1cccnc1NC(=O)c1ccc(C(=O)c2ccccc2)cc1	i	i	i	i	i	nt	nt
COc1ccc(N(CC(=O)NCc2ccccc2OC)S(=O)(=O)c2ccc(C)cc2)cc1Cl	i	i	i	i	i	nt	nt
CCOC(=O)c1ccc(N=c2sc(C(=O)OC)cc(=O)n2CCCN2CCOCC2)cc1	i	i	i	i	i	nt	nt
CN(C)CCCNC(=O)c1ccc(-c2nc(-c3ccc(Cl)cc3)cs2)cc1	i	-8.2*	i	i	i	96*	98*

Screens from PubChem.
